Reference: the M2OR odorant receptor database

target: T1, OR2A1 (Homo sapiens) (UniProt Q8NGT9); conditions: stereoisomer not certain
T1 sequence (whole entry): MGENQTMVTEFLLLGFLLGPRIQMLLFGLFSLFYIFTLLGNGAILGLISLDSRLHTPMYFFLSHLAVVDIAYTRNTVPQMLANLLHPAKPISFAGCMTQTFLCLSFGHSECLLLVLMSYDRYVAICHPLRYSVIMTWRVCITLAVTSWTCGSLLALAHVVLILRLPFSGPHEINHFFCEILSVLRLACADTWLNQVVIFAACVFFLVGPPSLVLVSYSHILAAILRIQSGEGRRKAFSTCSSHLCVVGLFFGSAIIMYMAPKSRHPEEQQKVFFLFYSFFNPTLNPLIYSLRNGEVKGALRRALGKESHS
In short: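 Transient luciferase assays in mammalian cell lines were common, though methods varied by source. The values come from published papers and their supplementary material, with extra details from the original authors when needed. Responsive refers to a measured signal the original authors judged statistically different from baseline, and non-responsive (inactive) to the remainder.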
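Further: active if original authors judged signal statistically different from baseline.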

Odorant receptor agonist call, inactive:
CCCCCCCCCC(=O)OCC
CCCCCCCCCCCC(=O)OC
CCCO
CCCCCCC(=O)[O-].[H+]
Cc1cnc(C)cn1
CCCCC(=O)C(C)=O
CCCCCCCCCCCCCC(=O)O
CCCCCCCCCCCCCCCC(=O)OCC
CCCCCCCCCCCCCCCC(=O)OC
C=C1CCC2CC1C2(C)C (stereo not drawn)
CCCCCCCCCCCCCCCCCC(=O)OC
CC(C)=CCCC(C)=CCCC(C)=CCO
CCCCCCCCCCCCCCC(=O)O
C=C(C)C1CC=C(C)CC1 (stereo not drawn)
CCC(=O)O
Cc1ccc(C(C)C)cc1
CC(O)C(=O)[O-].[H+] (stereo not drawn)
CCCCCCCCCCCCCCCC(=O)[O-].[H+]
CCCCCCCCCCCCCC(=O)OCC
CCC(O)CC
CCCCCCCC(=O)[O-].[H+]
CC(=O)O
CC(C=O)Cc1ccc(C(C)(C)C)cc1 (stereo not drawn)
O=c1ccc2ccccc2o1
CCCCCCCCCCCCCCCCCC(=O)OCC
CCC(C)CO (stereo not drawn)
CCCCCCCCCCCCCCCCCC(=O)[O-].[H+]
Cc1cccc(C)c1C
